The values that follow come from ChEMBL document CHEMBL1151810, “Bioassay-guided isolation of xanthones and polycyclic prenylated acylphloroglucinols from Garcinia oblongifolia” (J Nat Prod, 2009).

In experiment [1] the test system is HeLa C3. The experiment in a line: Induction of apoptosis in human HeLaC3 cells assessed as reduction of yellow fluorescent protein/cyan fluorescent protein emission ratio below 3 at 20 uM after 48 hrs using fluorescent plate reader. Format: functional, cell-based. An outline of the steps:
(§1)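 HeLa-C3 cells express a caspase-3-cleavable CFP/YFP biosensor and are grown in MEM with 10% FBS and penicillin/streptomycin at 37 °C, 5% CO2. Seed 7500 cells per well and incubate 12-16 h. Take a 0 h read (ex 440 nm; em 486 nm CFP, 535 nm YFP), then replace the medium with compound-containing medium; include cell-free background wells. Read repeatedly up to 72 h. A YFP/CFP ratio below 3 scores as apoptotic. Triplicate wells, three experiments; 0.1% DMSO negative control.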

The test system of experiment [2] is HeLa C3. The experiment can be described thus: Induction of apoptosis in human HeLaC3 cells assessed as reduction of yellow fluorescent protein/cyan fluorescent protein emission ratio below 3 at 20 uM after 72 hrs using fluorescent plate reader. It is filed as functional, cell-based. The method, boiled down: as §1
Experiment [3] deals with HeLa C3. The experiment can be described thus: Induction of apoptosis in human HeLaC3 cells assessed as reduction of yellow fluorescent protein/cyan fluorescent protein emission ratio below 3 at 20 uM after 24 hrs using fluorescent plate reader. Format: functional, cell-based. An outline of the steps: as §1
Experiment [4] concerns HeLa C3. The experiment can be described thus: Induction of apoptosis in human HeLaC3 cells assessed as reduction of yellow fluorescent protein/cyan fluorescent protein emission ratio below 3 at 500 nM after 72 hrs using fluorescent plate reader.
Experiment [5] relates to HeLa C3. The experiment in a line: Induction of apoptosis in human HeLaC3 cells assessed as reduction of yellow fluorescent protein/cyan fluorescent protein emission ratio below 3 at 500 nM after 24 hrs using fluorescent plate reader.
For experiment [6], the system named is HeLa C3. The experiment can be described thus: Induction of apoptosis in human HeLaC3 cells assessed as shrinkage and detached morphology at 500 nM after 24 hrs.
Experiment [7] concerns HeLa C3. The experiment can be described thus: Induction of apoptosis in human HeLaC3 cells assessed as shrinkage and detached morphology at 500 nM after 48 hrs.
The test system of experiment [8] is HeLa C3. The experiment can be described thus: Induction of apoptosis in human HeLaC3 cells assessed as shrinkage and detached morphology at 500 nM after 72 hrs.
The test system of experiment [9] is HeLa C3. The experiment in a line: Induction of apoptosis in human HeLaC3 cells assessed as reduction of yellow fluorescent protein/cyan fluorescent protein emission ratio below 3 at 500 nM after 48 hrs using fluorescent plate reader.
The subject of experiment [10] is HeLa C3. The experiment can be described thus: Induction of apoptosis in human HeLaC3 cells assessed as shrinkage and detached morphology at 20 uM after 24 hrs. It is filed as functional, cell-based.
The subject of experiment [11] is HeLa C3. The experiment can be described thus: Induction of apoptosis in human HeLaC3 cells assessed as shrinkage and detached morphology at 20 uM after 48 hrs. Format: functional, cell-based.
Experiment [12] relates to HeLa C3. The experiment can be described thus: Induction of apoptosis in human HeLaC3 cells assessed as shrinkage and detached morphology at 20 uM after 72 hrs. Format: functional, cell-based.

The structures appear in SMILES notation. Activity calls are given as the source filed them. The rule behind the calls is not given here.

For `CC(C)=CCC/C(C)=C/C[C@@H]1C[C@]2(CC=C(C)C)C(=O)[C@@](CC=C(C)C)(C(=O)C(C(=O)c3ccc(O)c(O)c3)=C2O)C1(C)C`, the result with HeLa C3 [1] and in the experiment with HeLa C3 [2] was Active. In the experiment with HeLa C3 [3], the outcome was inactive.

With `CC(=O)O[C@H]1C(=O)[C@@]2(C)[C@H]([C@H](OC(=O)c3ccccc3)[C@]3(O)C[C@H](OC(=O)[C@H](O)[C@@H](NC(=O)c4ccccc4)c4ccccc4)C(C)=C1C3(C)C)[C@]1(OC(C)=O)CO[C@@H]1C[C@@H]2O`, the outcome in the experiment on HeLa C3 [4], in the experiment on HeLa C3 [6], with HeLa C3 [7], in the experiment with HeLa C3 [8] and with HeLa C3 [9] was Active. Further, in the experiment on HeLa C3 [5], the result was inactive.

Take `COc1cc(O)c2c(=O)c3ccc(O)c(O)c3oc2c1CCC(C)(C)O`: the result in the experiment on HeLa C3 [1] and in the experiment with HeLa C3 [3] was inactive. The outcome in the experiment on HeLa C3 [2] was Active.

As for `COc1cc(O)c2c(=O)c3c(CC=C(C)C)cc(O)c(O)c3oc2c1C/C=C(\C)CCC=C(C)C`, the outcome with HeLa C3 [1] and with HeLa C3 [2] was Active. For the same compound, the outcome in the experiment on HeLa C3 [3] was inactive.

Consider `CC(C)=CCC/C(C)=C/C[C@H]1C[C@]2(C/C=C(\C)CCC=C(C)C)C(=O)[C@@](CC=C(C)C)(C(=O)C(C(=O)c3ccc(O)c(O)c3)=C2O)C1(C)C`, for which the result in the experiment with HeLa C3 [1] and in the experiment with HeLa C3 [3] was inactive. Also, in the experiment with HeLa C3 [2], the outcome was Active.

Take `CC(C)=CCC/C(C)=C/C[C@@H]1C[C@]2(CC=C(C)C)C(=O)[C@@](CC=C(C)C)(C(=O)C(C(=O)c3ccc(O)c(O)c3)=C2O)[C@@]1(C)CCC=C(C)C`: the result with HeLa C3 [1], with HeLa C3 [10], in the experiment with HeLa C3 [2], in the experiment on HeLa C3 [3], in the experiment on HeLa C3 [11] and in the experiment on HeLa C3 [12] was Active.

On to `CC1(C)C=Cc2cc3c(=O)c4c(O)cc(O)cc4oc3c(O)c2O1`, for which the result in the experiment with HeLa C3 [1] and with HeLa C3 [3] was inactive. The outcome with HeLa C3 [2] was Active.

Consider `CC(C)=CCC/C(C)=C/C[C@H]1C[C@@]2(CC=C(C)C)C(=O)c3c(oc4cc(O)c(O)cc4c3=O)[C@](CC=C(C)C)(C2=O)C1(C)C`, for which the outcome in the experiment on HeLa C3 [1] and in the experiment with HeLa C3 [2] was Active. Further, in the experiment on HeLa C3 [3], the outcome was inactive.

Turning to `CC(C)=CCC/C(C)=C/C[C@@H]1C[C@@]2(CC=C(C)C)C(=O)c3c(oc4cc(O)c(O)cc4c3=O)[C@](CC=C(C)C)(C2=O)C1(C)C`, the result with HeLa C3 [1] and with HeLa C3 [2] was Active. The outcome in the experiment with HeLa C3 [3] was inactive.
